Holding throughout (format): binding
One test concerns human TTR. As to the kind of experiment: RBP-TTR coimmunoprecipitation from HeLa conditioned media. As to conditions: HeLa cotransfected, HA immunoprecipitates. In outline:
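HeLa cells cotransfected with myc-tagged TTR plus wild-type or mutant N-terminal HA-tagged human RBP plasmids. Secreted RBP complexes pulled from conditioned media with anti-HA agarose beads and washed in PBS. Western blot of immunoprecipitates probed first for TTR, then for HA.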

Test [1] can be described thus: In vitro retinol titration by fluorescence enhancement. As to conditions: read-out: Kd for retinol; apo-RBP^HA, PBS, fluorescence ex 330 nm, em 460 nm. In outline:
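Apo RBP-HA was immunopurified from serum-free HeLa conditioned medium, eluted with HA peptide, dialyzed into PBS and checked for homogeneity by gel. Equal amounts of protein (380 nM) were loaded with fresh all-trans retinol (0 to 5 µM) for 1 hr in PBS. Retinol fluorescence enhancement (ex 330, em 460 nm) was read on a microplate reader. Parallel runs used PBS with 0.1% phosphatidylcholine vesicles.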

Another test concerns the target T1, STRA6 (Homo sapiens, UniProt Q9BX79).
T1 sequence (Q9BX79 1-667): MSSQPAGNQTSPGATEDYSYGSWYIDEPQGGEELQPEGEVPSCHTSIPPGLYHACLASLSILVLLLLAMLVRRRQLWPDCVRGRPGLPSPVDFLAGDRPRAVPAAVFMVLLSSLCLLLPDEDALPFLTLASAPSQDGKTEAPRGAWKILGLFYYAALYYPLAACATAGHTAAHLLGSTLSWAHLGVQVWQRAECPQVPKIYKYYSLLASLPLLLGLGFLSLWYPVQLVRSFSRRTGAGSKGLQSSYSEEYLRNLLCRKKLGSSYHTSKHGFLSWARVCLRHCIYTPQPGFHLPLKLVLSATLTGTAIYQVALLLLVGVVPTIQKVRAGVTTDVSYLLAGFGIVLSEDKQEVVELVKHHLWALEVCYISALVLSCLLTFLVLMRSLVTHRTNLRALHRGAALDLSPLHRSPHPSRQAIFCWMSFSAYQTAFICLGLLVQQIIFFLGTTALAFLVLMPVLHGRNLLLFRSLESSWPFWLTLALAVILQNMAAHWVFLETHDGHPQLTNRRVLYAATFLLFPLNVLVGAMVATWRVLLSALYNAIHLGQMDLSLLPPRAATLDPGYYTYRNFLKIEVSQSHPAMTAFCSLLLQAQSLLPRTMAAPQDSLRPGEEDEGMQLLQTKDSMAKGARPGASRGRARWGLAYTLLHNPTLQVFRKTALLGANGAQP
As to the kind of experiment: STRA6-RBP equilibrium and kinetic analysis by ELISA on STRA6+ HEK293T cells. As to conditions: read-out: Kd for STRA6, apo RBP^HA, 90 min at 37°C. In outline: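 Cells transfected with STRA6myc or vector were grown on poly-D-lysine. They were incubated 90 min at 37°C with medium containing 0–80 µg/mL apo RBP-HA and 0.5% BSA, washed in ice-cold HBSS, and bound RBP was eluted with 25 mM glycine HBSS pH 3. RBP was quantified by ELISA, with control-cell binding subtracted. Kd came from isotherms and reciprocal plots. TTR affinity was measured by SPR, running a TTR series over captured apo His-RBP.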

The results in this text go back to paper PMC4409664 (Cell, 2015).

Usually Kd stands for the free concentration of one partner at which half of the binding sites on the other are occupied at equilibrium, for simple one-to-one binding.

With serum retinol binding protein [WT], in the test with human TTR, the “interaction with human TTR in coimmunoprecipitation” value is on record as “interacted strongly”. The Kd in test [1] is ~80 nM; on STRA6, 59 nM.
